Measured values published in ChEMBL document CHEMBL1147135, “9-(2-C-Cyano-2-deoxy-beta-D-arabino-pentofuranosyl)guanine, a potential antitumor agent against B-lymphoma infected with Kaposi's sarcoma-associated herpesvirus” (J Med Chem, 2007).
pIC50: −log10 of the molar value. The source made the active and inactive calls. The rule behind the calls is not given here.

Assays:
Human gammaherpesvirus 8 [1] = experiment: Cytotoxicity against Kaposi's sarcoma-associated herpesvirus infected BC3 cells after 120 hrs by MTT assay; type: functional, organism-based; details: Human gammaherpesvirus 8, BC-3, 120 h
In short: (§1)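 KSHV-positive PEL lines (BC2, BC3) and herpesvirus-negative B-lymphoma DG75 exposed to varying nucleoside concentrations for 120 h, then cell viability assay; OD 560 nm, untreated cells of each line set as 100%. Six replicate wells per experiment; IC50 as mean ± SD of three separate experiments.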

Human gammaherpesvirus 8 [2] = experiment: Cytotoxicity against Kaposi's sarcoma-associated herpesvirus infected BC2 cells after 120 hrs by MTT assay; type: functional, organism-based; details: Human gammaherpesvirus 8, BC-2, 120 h; in short: as §1
[3] = Cytotoxicity against DG75 cells after 120 hrs by MTT assay; type: cell-based; details: Homo sapiens, DG-75, 120 h; in short: as §1
BC-3 = experiment: Inhibition of RNA synthesis in KSHV infected BC3 cells assessed as [3H]guanosine incorporation after 1 hr; type: functional, Homo sapiens
In short: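 BC3 cells (2.5 × 10⁵ cells/mL) cultured 24 h, then compound added for 1 h; before harvest, 30 min pulse label with [³H]thymidine for DNA or tritiated ribonucleoside for RNA (guanosine in text, uridine in legend); synthesis measured as radiolabel incorporation.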

Human gammaherpesvirus 8 [4] = experiment: Cytotoxicity against Kaposi's sarcoma-associated herpesvirus infected BC3 cells in presence of 50 uM adenosine after 72 hrs; type: functional, organism-based; details: BC-3
In short: (§2)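 BC3 cells seeded at 10⁴ cells/mL, given graded compound concentrations plus one common nucleoside (final 50 µM) added simultaneously, in triplicate; 3 days (72 h) at 37 °C, humidified 5% CO₂; growth inhibition read by MTT assay.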

Human gammaherpesvirus 8 [5] = experiment: Cytotoxicity against Kaposi's sarcoma-associated herpesvirus infected BC3 cells in presence of 50 uM thymidine after 72 hrs; type: functional, organism-based; details: BC-3; in short: as §2

N#C[C@H]1[C@H](O)[C@@H](CO)O[C@H]1n1cnc2c(N)nc(N)nc21
pIC50 (Human gammaherpesvirus 8 [1]): 6.33
pIC50 (Human gammaherpesvirus 8 [2]): 5.81
pIC50 [3]: < 4.82

Nc1nc2c(ncn2COC(CO)CO)c(=O)[nH]1 [GANCICLOVIR]
pIC50 (Human gammaherpesvirus 8 [1]): 4.15
pIC50 (Human gammaherpesvirus 8 [2]): 4.09
pIC50 [3]: < 4.00

N#C[C@H]1[C@H](O)[C@@H](CO)O[C@H]1n1cnc2c(O)nc(N)nc21
Inhibition (BC-3): 80%
pIC50 (Human gammaherpesvirus 8 [1]): 5.94
pIC50 (Human gammaherpesvirus 8 [2]): 5.12
pIC50 [3]: < 4.82
Activity (Human gammaherpesvirus 8 [4]): inactive
Activity (Human gammaherpesvirus 8 [5]): inactive

N#C[C@@H]1[C@H](O)[C@@H](CO)O[C@H]1n1cnc2c(=O)[nH]c(N)nc21
pIC50 (Human gammaherpesvirus 8 [1]): 5.76
pIC50 (Human gammaherpesvirus 8 [2]): 5.58
pIC50 [3]: < 4.82

N#C[C@H]1[C@H](O)[C@@H](CO)O[C@H]1n1cnc2cnc(N)nc21
pIC50 (Human gammaherpesvirus 8 [1]): < 4.82
pIC50 (Human gammaherpesvirus 8 [2]): < 4.82
pIC50 [3]: < 4.82

Nc1nc2c(ncn2COCCO)c(=O)[nH]1 [ACYCLOVIR]
pIC50 (Human gammaherpesvirus 8 [1]): < 4.00
pIC50 (Human gammaherpesvirus 8 [2]): < 4.00
pIC50 [3]: < 4.00

COc1nc(N)nc2c1ncn2[C@@H]1O[C@H](CO)[C@@H](O)[C@@H]1C#N
pIC50 (Human gammaherpesvirus 8 [1]): 6.10
pIC50 (Human gammaherpesvirus 8 [2]): 5.82
pIC50 [3]: < 4.82

N#C[C@H]1[C@H](O)[C@@H](CO)O[C@H]1n1cnc2c(N)ncnc21
pIC50 (Human gammaherpesvirus 8 [1]): < 4.82
pIC50 (Human gammaherpesvirus 8 [2]): < 4.82
pIC50 [3]: < 4.82

N#C[C@H]1[C@H](O)[C@@H](CO)O[C@H]1n1ccc(N)nc1=O [TAS-109]
pIC50 (Human gammaherpesvirus 8 [1]): 6.64
pIC50 (Human gammaherpesvirus 8 [2]): 6.89
pIC50 [3]: 6.68

N#C[C@H]1[C@H](O)[C@@H](CO)O[C@H]1n1cnc2c(Cl)nc(N)nc21
pIC50 (Human gammaherpesvirus 8 [1]): 5.83
pIC50 (Human gammaherpesvirus 8 [2]): 5.76
pIC50 [3]: < 4.82

O=c1[nH]c(=O)n([C@H]2C[C@H](O)[C@@H](CO)O2)cc1/C=C/Br [BRIVUDINE]
pIC50 (Human gammaherpesvirus 8 [1]): < 4.82
pIC50 (Human gammaherpesvirus 8 [2]): < 4.82
pIC50 [3]: < 4.82
